From ChEMBL document CHEMBL1641493, “Discovery of fused 5,6-bicyclic heterocycles as γ-secretase modulators” (Bioorg Med Chem Lett, 2011)
pIC50: −log10 of the molar value. Activity calls are given as the source filed them. The calls are words filed in the database; no cut-off is given here.

How the values were obtained:
[1] = molecular target: Gamma-secretase (Homo sapiens) (UniProt Q96BI3+Q9NZ42+Q8WW43+P49768+Q92542+P49810); assay: Selectivity ratio of IC50 for gamma secretase-mediated total amyloid beta production to IC50 for gamma secretase-mediated amyloid beta42 production in HEK293 cells; format: cell-based
Outline: (§1)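 HEK293 cells stably transfected with APPsw-lon (pcDNA3.1) treated with compound for 5 h. Aβ in the conditioned medium measured by MSD electrochemiluminescent sandwich immunoassay, using TAG-G2-11/biotin-4G8 for Aβ42 and TAG-W02/biotin-4G8 for total Aβ. IC50 values derived for each, and the ratio taken as total Aβ IC50 over Aβ42 IC50.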

[2] = molecular target: Gamma-secretase; assay: Inhibition of gamma secretase-mediated amyloid beta42 production in HEK293 cells by sandwich immunoassay; format: cell-based, Homo sapiens; outline: as §1
[3] = test system: Rattus norvegicus; assay: Antialzheimer activity in CD rat assessed as decrease in amyloid beta42 level in CSF at 30 mg/kg, po after 3 hrs; format: functional
Outline: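 Male CD rats (~100 g) given a single oral dose of 30 mg/kg formulated in 20% hydroxypropyl β-cyclodextrin. CSF sampled 3 h after dosing, stored at -80 °C, and CSF Aβ42 quantified with AlphaLISA amyloid assay kits. Effect expressed as % change in Aβ42.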

[4] = test system: Rattus norvegicus; assay: Antialzheimer activity in CD rat assessed as decrease in amyloid beta42 level in brain at 30 mg/kg, po after 3 hrs; format: functional
Outline: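 Male CD rats (~100 g) dosed orally at 30 mg/kg in 20% hydroxypropyl β-cyclodextrin, brains taken 3 h later and frozen on dry ice. Half cortex homogenized and extracted in 5 M guanidine-HCl/50 mM Tris-HCl pH 8, sonicated, and cleaned up by solid-phase extraction. Eluate dried and resuspended in PBS/0.5% Tween 20, then Aβ42 read by AlphaLISA. Result given as % change.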

SMILES | Ratio IC50 [1] | pIC50 [2] | further results
COc1cc(-c2noc3c2CCCN3[C@@H](C)c2ccc(F)cc2)ccc1-n1cnc(C)c1 | 29 | 6.35 | –
COc1cc(-c2nnc3n2CCCN3Cc2ccc(F)c(F)c2)ccc1-n1cnc(C)c1 | 36 | 6.26 | –
COc1cc(-c2nnc3n2CCCN3CCc2ccc(F)cc2)ccc1-n1cnc(C)c1 | 32 | 6.21 | –
COc1cc(-c2onc3c2CCCN3[C@@H](C)c2ccccc2)ccc1-n1cnc(C)c1 | 37 | 6.27 | –
CCCCCN1CCCn2c(-c3ccc(-n4cnc(C)c4)c(OC)c3)nnc21 | 14 | 5.85 | –
COc1cc(-c2n[nH]c3c2CCCN3C(C)c2ccc(F)cc2)ccc1-n1cnc(C)c1 (stereo not drawn) | 46 | 6.79 | –
COc1cc(-c2nnc3n2CCCN3C(=O)c2ccc(F)cc2)ccc1-n1cnc(C)c1 | 1 | 4.71 | –
COc1cc(-c2nnc3n2CCCN3)ccc1-n1cnc(C)c1 | 1 | 4.70 | –
COc1cc(-c2nnc3n2CCCN3Cc2ccc(C#N)cc2)ccc1-n1cnc(C)c1 | 3 | 5.60 | –
COc1cc(-c2onc3c2CCCN3[C@@H](C)c2ccc(F)cc2)ccc1-n1cnc(C)c1 | 38 | 6.33 | –
COc1cc(-c2nnc3n2CCCN3C(C)c2cc(F)c(F)c(F)c2)ccc1-n1cnc(C)c1 (stereo not drawn) | 165 | 6.94 | –
CCCCC(=O)N1CCCn2c(-c3ccc(-n4cnc(C)c4)c(OC)c3)nnc21 | 10 | 5.68 | –
CC[C@@H](c1ccc(F)cc1)N1CCCc2c(-c3ccc(-n4cnc(C)c4)c(OC)c3)noc21 | 17 | 6.06 | –
COc1cc(-c2noc3c2CCCN3[C@@H](C)c2cc(F)cc(F)c2)ccc1-n1cnc(C)c1 | 21 | 6.03 | –
COc1cc(-c2nnc3n2CCCN3C(c2ccccc2)C2CC2)ccc1-n1cnc(C)c1 (stereo not drawn) | 1 | 4.70 | –
COc1cc(-c2noc3c2CCCN3[C@H](C)c2ccc(F)cc2)ccc1-n1cnc(C)c1 | 14 | 5.86 | –
COc1cc(-c2nnc3n2CCCN3C(C)c2c(F)cc(F)cc2F)ccc1-n1cnc(C)c1 (stereo not drawn) | 58 | 6.47 | –
CCC(c1cc(F)c(F)c(F)c1)N1CCCc2c(-c3ccc(-n4cnc(C)c4)c(OC)c3)n[nH]c21 (stereo not drawn) | 99 | 6.70 | –

SMILES | Ratio IC50 [1] | pIC50 [2] | further results
COc1cc(-c2noc3c2CCCN3[C@@H](C)c2cc(F)c(F)c(F)c2)ccc1-n1cnc(C)c1 | 37 | 6.27 | –
COc1cc(-c2nnc3n2CCCN3C(=O)Cc2ccc(F)cc2)ccc1-n1cnc(C)c1 | 10 | 5.72 | –
CC[C@@H](c1cc(F)c(F)c(F)c1)N1CCCc2c(-c3ccc(-n4cnc(C)c4)c(OC)c3)n[nH]c21 | 164 | 6.91 | inhibition in vivo at 30 mg/kg [3]: 26%
COc1ccc(CN2CCCn3c(-c4ccc(-n5cnc(C)c5)c(OC)c4)nnc32)cc1 | 14 | 5.85 | –
COc1cc(-c2nnc3n2CCCN3C(c2ccc(F)cc2)C2CC2)ccc1-n1cnc(C)c1 (stereo not drawn) | 1 | 4.79 | –
CCCC(c1ccc(F)cc1)N1CCCn2c(-c3ccc(-n4cnc(C)c4)c(OC)c3)nnc21 (stereo not drawn) | 138 | 6.84 | –
COc1cc(-c2onc3c2CCCN3Cc2ccc(F)cc2)ccc1-n1cnc(C)c1 | 48 | 6.45 | inhibition [4]: inactive; inhibition [3]: inactive
COc1cc(-c2nnc3n2CCCN3C(C)c2ccc(F)cc2)ccc1-n1cnc(C)c1 (stereo not drawn) | 39 | 6.29 | –
COc1cc(-c2nnc3n2CCCN3C(=O)C(C)c2ccc(F)cc2)ccc1-n1cnc(C)c1 (stereo not drawn) | 41 | 6.31 | –
COc1cc(-c2nnc3n2CCCN3Cc2ccc(F)cc2)ccc1-n1cnc(C)c1 | 31 | 6.19 | –
CC[C@H](c1cc(F)c(F)c(F)c1)N1CCCc2c(-c3ccc(-n4cnc(C)c4)c(OC)c3)n[nH]c21 | 96 | 6.68 | –
CCC(c1ccc(F)cc1)N1CCCn2c(-c3ccc(-n4cnc(C)c4)c(OC)c3)nnc21 (stereo not drawn) | 128 | 6.81 | –
COc1cc(-c2onc3c2CCCN3Cc2cc(F)cc(F)c2)ccc1-n1cnc(C)c1 | 46 | 6.36 | –
COc1cc(-c2nnc3n2CCCN3Cc2ccc(Cl)c(Cl)c2)ccc1-n1cnc(C)c1 | 159 | 6.90 | –
COc1cc(-c2nnc3n2CCCN3S(=O)(=O)c2ccc(F)cc2)ccc1-n1cnc(C)c1 | 9 | 5.65 | –
COc1cc(-c2nnc3n2CCCN3C(=O)N2CCOCC2)ccc1-n1cnc(C)c1 | 1 | 4.70 | –
COc1cc(/C=C2\CCCN([C@@H](C)c3ccc(F)cc3)C2=O)ccc1-n1cnc(C)c1 | – | – | inhibition in vivo at 30 mg/kg [4]: 44%; inhibition in vivo at 30 mg/kg [3]: 55%
